In ChEMBL document CHEMBL1151714 (J Med Chem, 2008):
Calls of active or inactive are those of the source. No cut-off for these calls is given here.

Columns and labels:
[1] = target: Baculoviral IAP repeat-containing protein 3 (Homo sapiens, UniProt Q13489); experiment: Displacement of fluorescently tagged SM5F from human cIAP-2 BIR3 expressed in Escherichia coli BL21 cells by fluorescence polarization assay
[2] = system: MDA-MB-231; experiment: Induction of cIAP1 degradation in human MDA-MB-231 cells at 10 nM after 24 hrs by Western blotting; type: functional, cell-based
Outline: (§1)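 MDA-MB-231 cells were exposed to a range of concentrations for 24 hours. Whole-cell levels of cIAP-1, cleaved PARP and cleaved caspase-3 were then probed by Western blot.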

[3] = system: Rattus norvegicus; experiment: Half life in Sprague-Dawley rat at 30 mg/kg, po; type: ADME, organism-based; design: dose 30 mg/kg, route oral; conditions: in vivo
Outline: (§2)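 Rat pharmacokinetics after a single oral dose. Compounds were given at 25 or 30 mg/kg. Cmax, elimination half-life and AUC(0-∞) were determined, and oral bioavailability was calculated. Values are reported as mean ± deviation.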

[4] = system: Rattus norvegicus; experiment: Cmax in Sprague-Dawley rat at 30 mg/kg, po; type: ADME, organism-based; design: dose 30 mg/kg, route oral; conditions: in vivo
[5] = system: Rattus norvegicus; experiment: AUC (0 to infinity) in Sprague-Dawley rat at 30 mg/kg, po; type: ADME, organism-based, Plasma; design: dose 30 mg/kg, route oral, time infinity; conditions: in vivo
Outline: (§3)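 Rats were given a single oral dose of 25 or 30 mg/kg. Maximum plasma concentration (Cmax), elimination half-life and AUC(0-∞) were derived. Oral bioavailability was also reported.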

[6] = system: MDA-MB-231; experiment: Induction of PARP cleavage in human MDA-MB-231 cells at 100 nM after 24 hrs by Western blotting; type: functional, cell-based; outline: as §1
[7] = system: MDA-MB-231; experiment: Induction of caspase 3 processing in human MDA-MB-231 cells at 100 nM after 24 hrs by Western blotting; type: functional, cell-based; outline: as §1
[8] = system: MDA-MB-231; experiment: Reversal of human XIAP BIR3-mediated suppression of cytochrome c-induced caspase-3/-7 activity in human MDA-MB-231 cell lysate by cell free functional assay
Outline: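 Caspase-3/-7 in cell lysates was activated by adding cytochrome c and dATP. Recombinant XIAP BIR3 protein at 0.5 μM was used to suppress activation, and recovery of caspase-3/-7 activity was measured across compound doses. Activity was read at the 30-minute time point and expressed relative to maximum activation.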

[9] = system: Rattus norvegicus; experiment: Bioavailability in Sprague-Dawley rat at 30 mg/kg, po; type: ADME, organism-based; conditions: in vivo; outline: as §2
[10] = system: MDA-MB-231; experiment: cells; conditions: Homo sapiens, MDA-MB-231, 96 h
[11] = system: Rattus norvegicus; experiment: AUC (0 to infinity) in Sprague-Dawley rat at 25 mg/kg, po; type: ADME, organism-based, Plasma; design: time infinity, dose 25 mg/kg, route oral; conditions: in vivo; outline: as §3
[12] = system: Rattus norvegicus; experiment: Half life in Sprague-Dawley rat at 25 mg/kg, po; type: ADME, organism-based; design: dose 25 mg/kg, route oral; conditions: in vivo; outline: as §2
[13] = system: Rattus norvegicus; experiment: Bioavailability in Sprague-Dawley rat at 25 mg/kg, po; type: ADME, organism-based; conditions: in vivo; outline: as §2
[14] = system: Rattus norvegicus; experiment: Cmax in Sprague-Dawley rat at 25 mg/kg, po; type: ADME, organism-based; design: dose 25 mg/kg, route oral; conditions: in vivo

Baculoviral IAP repeat-containing protein 3, sequence (Q13489 whole entry): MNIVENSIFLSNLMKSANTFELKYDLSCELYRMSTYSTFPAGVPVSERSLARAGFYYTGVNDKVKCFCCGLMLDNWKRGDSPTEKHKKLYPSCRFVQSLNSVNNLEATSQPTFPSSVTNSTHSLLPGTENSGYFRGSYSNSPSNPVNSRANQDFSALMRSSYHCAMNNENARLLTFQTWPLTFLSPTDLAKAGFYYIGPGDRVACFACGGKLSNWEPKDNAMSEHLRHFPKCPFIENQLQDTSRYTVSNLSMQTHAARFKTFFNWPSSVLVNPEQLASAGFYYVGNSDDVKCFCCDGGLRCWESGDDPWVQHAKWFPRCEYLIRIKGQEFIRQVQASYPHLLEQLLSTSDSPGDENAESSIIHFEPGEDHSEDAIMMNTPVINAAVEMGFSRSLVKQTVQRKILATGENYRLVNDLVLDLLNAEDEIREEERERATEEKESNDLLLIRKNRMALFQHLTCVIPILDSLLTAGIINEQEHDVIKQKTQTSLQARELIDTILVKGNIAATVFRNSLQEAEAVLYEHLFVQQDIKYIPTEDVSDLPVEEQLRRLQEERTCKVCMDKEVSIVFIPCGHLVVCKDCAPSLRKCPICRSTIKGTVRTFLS

CN[C@@H](C)C(=O)N[C@H]1CN(C)CC[C@H]2CC[C@@H](C(=O)NC(c3ccccc3)c3ccccc3)N2C1=O
Ki [1]: 17.5 nM

CN[C@@H](C)C(=O)N[C@H]1CN(C(=O)Cc2ccccc2)CC[C@H]2CC[C@@H](C(=O)NC(c3ccccc3)c3ccccc3)N2C1=O.Cl
Activity [2]: Active
t1/2 [3]: 4.7 h
Cmax [4]: 532 nM
AUC [5]: 1985 µg/L
Activity [6]: Active
Activity [7]: Active
Activity [8]: Dose-dependent effect
F [9]: 24%

CN[C@@H](C)C(=O)N[C@H]1CNCC[C@H]2CC[C@@H](C(=O)NC(c3ccccc3)c3ccccc3)N2C1=O
Ki [1]: 4.6 nM
IC50 [10]: 890 nM

CN[C@@H](C)C(=O)N[C@H]1CN(Cc2ccccc2)CC[C@H]2CC[C@@H](C(=O)NC(c3ccccc3)c3ccccc3)N2C1=O
Ki [1]: 9.8 nM

CN[C@@H](C)C(=O)N[C@H]1CCCC[C@H]2CC[C@@H](C(=O)NC(c3ccccc3)c3ccccc3)N2C1=O.Cl
AUC [11]: 482 µg/L
t1/2 [12]: 1.7 h
F [13]: 14%
Cmax [14]: 545 nM
